Source: PubChem BioAssay AID638 (SRMLSC, 2007)
Hit rate of the full screen: of about 1,300 compounds, about 65 (5%) were called active.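 How the source made its calls: active means growth inhibition reaching a set limit at one or more tested doses; inactive means the rest.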 A selection follows. Entries with a potency or affinity are not part of this list.

Assay: wild-type E. coli BW25113 antibacterial activity – OD615, dose response (AID 638)
Details: at 100 µM (top of the series) unless noted
Procedure, shortened: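 Material – E. coli BW25113 wild type · Medium – Kanamycin-supplemented LB broth · Doses – compound dilution series for dose-response · Incubation – 20 h compound exposure, 37 °C · Technique – optical density (absorbance) at 615 nm · Read-out basis – IC50 from 4-parameter logistic, bounds fixed 0–100% · Control set – chloramphenicol at 30 µM final as inhibition control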

Growth inhibition, inactive:
N#Cc1nc(Cc2cccc3ccccc23)oc1NCCCn1ccnc1 2.47%
N#CC1=C(N)NC(SCc2ccccc2)=C(C#N)C12CCCCC2 12.1%
Cc1onc(-c2c(F)cccc2Cl)c1C(=O)Nc1nc2c(s1)CCCC2 -5.05%
C=CCn1c(SCC(O)Cn2c3ccccc3c3ccccc32)nnc1-c1ccco1 (stereo not drawn) -9.43%
CCCc1cc(C(=O)Nc2cccc(Cl)c2)no1 12.5%
Cc1ccc(-n2c(=O)[nH]cc(C(=O)Nc3ccc4c(c3)OCCO4)c2=O)cc1C -5.27%
N#C/C(=C\c1cccs1)Sc1nc2ccccc2s1 -8.78%
O=C(CN(Cc1ccc2c(c1)OCO2)C(=O)CSc1nc2ccccc2o1)NC1CCCCC1 -6.97%
CCCN(CCC)C(=O)CSc1nc2ccccc2c(=O)n1C1CCCC1 -6.85%
CCn1c(SC)nnc1-c1sc2cc(Cl)ccc2c1Cl 2.34%
Cc1cc(N2CCN(C(c3ccccc3)c3ccccc3)CC2)n2ncnc2n1 6.9%
Cc1cc(N2CCCCC2)nc(SCc2ccc(C#N)cc2)n1 -5.55%
CCOC(=O)N1CCN(C(=O)COc2ccc(S(=O)(=O)Nc3ccc(OCC)cc3)cc2)CC1 3.01%
O=c1[nH]c(=O)n(C2CCCCCC2)c(O)c1C=NCc1ccc(F)cc1 -0.14%
O=C(NCc1ccco1)c1cc2sccc2n1Cc1ccccc1 -6.37%
O=C(Nc1nnc(-c2ccc(F)cc2)o1)c1ccco1 1.59%
Cc1ccc(C2c3c(-c4ccccc4O)n[nH]c3C(=O)N2Cc2ccncc2)cc1 (stereo not drawn) -4.25%
COc1ccc(C2CC(c3ccccc3)n3nc(NC(=O)c4cccs4)nc3N2)cc1 (stereo not drawn) 3.83%
CC1=CC(C)(C)N2C(=O)C3(SCC(=O)N3c3ccc(O)cc3)c3cc(C)cc1c32 (stereo not drawn) 1.81%
COc1ccc(OC)c(S(=O)(=O)n2cnc3cc(C)c(C)cc32)c1 -5.06%
Cc1cc(Nc2ccccc2)nc(-c2ccccc2O)n1 -4.57%
CCOC(=O)c1cn(CC)c2cc(N3CCCCC3)c(F)cc2c1=O -6.06%
Cc1ccc(O)c(C(=O)CC(=O)c2cccc(F)c2)c1 11.9%
CN(c1ccccc1C(=O)Nc1ccc(S(=O)(=O)N2CCCCC2)cc1)S(C)(=O)=O -1.44%
CCCOC(=O)c1ccc(Oc2cn[nH]c2-c2ccc(OCC)cc2O)cc1 8.01%
Cc1onc(-c2ccccc2)c1C(=O)OCC(=O)c1ccccc1 1.87%
COc1ccc(S(=O)(=O)Nc2ccc(S(=O)(=O)N3CCCCC3)cc2)cc1 -5.18%
Cc1onc(-c2ccccc2)c1C(=O)Nc1nnc(COc2ccc(Cl)cc2)s1 -9.06%
C(=C\c1ccccc1)/CN1CCN(c2ncnc3c2oc2ccccc23)CC1 -1.65%
CCCCn1c(NC(=O)c2ccccc2)c(C#N)c2nc3ccccc3nc21 -8.7%
C=C(C)Cn1c(N2CCC(Cc3ccccc3)CC2)nc2c1c(=O)[nH]c(=O)n2C -2.32%
Cc1ccc(C)c(Cn2c(CN(C)Cc3ccccc3)nc3c2c(=O)n(C)c(=O)n3C)c1 -10%
CC1CCCCC1n1c(=S)[nH]c2ccccc2c1=O (stereo not drawn) -0.57%
Clc1ccc(OCCn2ccnc2)c2ccccc12 12.7% [at 50 µM]
O=C(OC1CCCCC1)c1ccc(NC(=O)c2ccco2)cc1 2.7%
CCSc1nnc(NC(=O)c2nc(-c3ccccc3)n(-c3ccccc3)n2)s1 -4.83%
Cc1ccc(Cn2ccc(NC(=O)c3cc(CC(C)C)on3)n2)cc1 0.62%
O=C(Nc1nnc(-c2cccs2)o1)c1cccc(Oc2ccccc2)c1 12.7%
O=C(Nc1nnc(-c2ccccc2)o1)c1nc2ccccc2s1 -11.8%
COc1ccccc1N1CCN(Cc2nc(N)nc(Nc3ccc(C)c(Cl)c3)n2)CC1 8.69%
CCCOc1ccc2oc(=O)c3c(c2c1)CCCN3C(=O)CN1CCc2ccccc2C1 0.92%
CCOC(=O)c1c(-c2cccs2)csc1NC(=O)CN1CC(C)OC(C)C1 (stereo not drawn) -7.6%
CC1CCN(c2nc3ccccc3nc2C(C#N)S(=O)(=O)c2ccccc2)CC1 (stereo not drawn) -11.4%
C=CCn1c(NC(C)c2cc(Cl)ccc2O)nc2ccccc21 (stereo not drawn) 13.7%
COc1ccc(C)cc1NC(=O)CSc1nnc(COc2ccccc2)n1Cc1ccco1 0.64%
CCC(Oc1ccccc1)C(=O)Nc1ccc(-c2nnc(-c3ccco3)o2)cc1 (stereo not drawn) -9.73%
CCc1ccc2[nH]c(=O)c(C(c3nnnn3CCOC)N3CCN(c4ccc(F)cc4)CC3)cc2c1 (stereo not drawn) -0.14%
O=c1c2ccccc2nc(SCc2cn3ccsc3n2)n1-c1ccccc1F -8.01%
Cc1cccc(NC(=O)c2cc(NC(=O)C3CCCCC3C(=O)O)ccc2N2CCCCC2)c1 (stereo not drawn) -4.25%
Cn1c(=O)n(CCCOc2ccc(Br)cc2)c2ccccc21 9.45%
N#CC1=C(SCC(=O)c2cc3ccccc3oc2=O)NC(=O)C(C#N)C12CCCC2 (stereo not drawn) 14.3%
COc1ccccc1OCC(=O)N(Cc1nc(-c2ccccc2)no1)C1CCCCC1 -2.24%
O=C(c1cccc(COc2ccc(Cl)cc2Cl)c1)N1CCN(c2ccccn2)CC1 -14.7%
c1ccc(-c2nc(CSc3nnc(-c4cccs4)o3)cs2)cc1 -5.14%
CCOc1ccccc1N1CCN(Cc2ccc(Br)s2)CC1 -0.45%
CC1CCC(C(C)C)C(OC(=O)COC(=O)c2ccc(=O)[nH]c2)C1 (stereo not drawn) 1.53%
CC(C)OCCCNc1ncnc2c1[nH]c1ccccc12 8.07%
C=CCOC(=O)C(C#N)c1nc2ccccc2nc1N1CCCC1 (stereo not drawn) -1.85%
O=C(Nc1ccccc1N1CCCCC1)c1cccs1 1.03%
O=C(CSc1nnc2scc(-c3ccccc3)n12)Nc1nsc(-c2ccccc2)n1 -9.04%
CCOC(=O)C1CN(c2cc3c(cc2F)c(=O)c(C(=O)O)cn3CC)OC1C(=O)OCC (stereo not drawn) 3.92%
Cc1cccc(C)c1NC(=O)C(c1cccs1)N(Cc1ccco1)C(=O)Cn1nnc2ccccc21 (stereo not drawn) -8.04%
Cc1ccccc1S(=O)(=O)Cc1ccc(C(=O)N2CCN(c3cccc(C)c3C)CC2)o1 7.63%
O=C(CN1CCN(S(=O)(=O)c2ccc(F)cc2)CC1)Nc1ccc(Cl)c(C(F)(F)F)c1 1.58%
O=C(COc1ccc2ccccc2c1Br)N1CCN(c2ccccn2)CC1 -12.5%
COc1ccc2nc(SCC(=O)N(C)C3CCCCC3)c(C#N)cc2c1 -2.36%
COc1ccc(-c2noc(Cc3ccc(Cl)cc3)n2)cc1OC 7.9%
CCn1c2ccccc2c2cc(NC(=O)c3ccco3)ccc21 -3.49%
CCCn1c(CNc2ccc(Br)cc2)nc2ccccc21 7.8%
CCCCCn1c(N2CCC(Cc3ccccc3)CC2)nc2c1c(=O)[nH]c(=O)n2C -11.3%
CCOC(=O)N1CCN(c2nc(N(c3ccccc3)c3ccccc3)nc(-n3ccnc3)n2)CC1 -3.06%
CC1CCCc2sc3nc(NCc4ccco4)n4ncnc4c3c21 (stereo not drawn) -3.17%
CC1=C(C#N)c2nc(N)c(C#N)c(C)c2/C1=C\c1ccccc1 -0.01%
c1ccc(-n2nnnc2Oc2cccc3cccnc23)cc1 2.63%
CCc1nnc(NC(=O)c2cccc(C(=O)Nc3nnc(CC)s3)n2)s1 9.58%
N#Cc1nc(Cc2ccccc2)oc1NCc1ccccc1Cl 14.5%
CCCCCSc1nnc(-c2cc(Br)ccc2N)c(=O)[nH]1 -4.38%
CCc1cc2c3c(c(=O)oc2cc1O)CCCC3 -5.58%
CC(OC(=O)c1ccccc1NCc1ccco1)C(=O)Nc1ncc(Cl)cc1Cl (stereo not drawn) 11.2%
O=C(Nc1ccc(Cl)cc1)N(Cc1cccs1)Cc1cccs1 -8.41%
O=C(Nc1nc2ccccc2s1)C1CCCN1S(=O)(=O)c1ccc(Cl)cc1 (stereo not drawn) -7.08%
O=C(Nc1ccc(Cl)c(Cl)c1)N1CCSC1c1ccco1 (stereo not drawn) 15.6%
CCCOc1ccc(C2C(C(=O)c3ccc(C)o3)=C(O)C(=O)N2Cc2cccnc2)cc1 (stereo not drawn) 6.33%
COc1ccccc1N1CCN(C(=O)COc2ccc(C)cc2Br)CC1 12.1%
CCc1nc2ccccc2c(=O)n1NC(=O)c1c(O)c2cccc3c2n(c1=O)CCC3 -13.7%
Nc1nc(CN2CCN(c3cccc(Cl)c3)CC2)nc(N2CCCc3ccccc32)n1 4.24%
Cc1ccc(OCc2nc(C#N)c(N3CCN(Cc4ccccc4)CC3)o2)cc1 -9.19%
O=c1c2c(nc3c(-c4cccc5ccccc45)c[nH]n13)CCC2 -1.35%
CCCCCOC(=O)c1ccc(NC(=O)c2ccco2)cc1 -0.06%
COC(=O)c1ccccc1NC(=O)N1c2ccccc2CC1C (stereo not drawn) 3.49%
O=C(Nc1ccc2c(c1)CCC2)C1COc2ccccc2O1 (stereo not drawn) 7.62%

Growth inhibition, active:
N#Cc1nc(Cc2cccc3ccccc23)oc1NCc1ccc(F)cc1 20%
CCOc1ccc(S(=O)(=O)Nc2cccc(Cl)c2)cc1 20%
